Measured values from different studies.
Target: Eukaryotic elongation factor 2 kinase (EEF2K, Homo sapiens, UniProt O00418)

CCN(CC)CCNC(=O)c1c(C)[nH]c(/C=C2\C(=O)Nc3ccc(F)cc32)c1C
inhibition (enzyme activity, inhibitor; 10 µM): -4%

Nc1nc(NC2CCCCC2)sc1C(=O)c1ccccc1
remaining activity (enzyme activity, inhibitor; 10 µM): 89%

CCN1CCC2(CC1)NC(=O)c1c(c3ccc(Cl)c(Cl)c3n1C)C2C#N (racemic)
ΔTm (thermal stability, DSF; 10 µM): 0 °C

C=CC(=O)Nc1cc(Nc2nccc(Nc3cc(Cl)c(F)cc3C(C)(C)O)n2)c(OC)cc1N1CC[C@@H](N(C)C)C1
inhibition (enzyme activity, inhibitor; 1 µM): 11%

Cc1ccc(Nc2nccc(N(C)c3ccc4c(C)n(C)nc4c3)n2)cc1S(N)(=O)=O
inhibition (enzyme activity, inhibitor; 10 µM): -10%

FC(F)c1nc2ccccc2n1-c1nc(N2CCOCC2)nc(N2CCOCC2)n1
remaining activity (enzyme activity, inhibitor; 10 µM): 96%

CCN(CC)c1ccc(C2=NNC(=O)CC2C)cc1[N+](=O)[O-] (centres unmarked)
remaining activity (enzyme activity, inhibitor; 10 µM): 95%

CCN1CCN(Cc2ccc(NC(=O)c3ccc(C)c(Oc4ccnc5[nH]ccc45)c3)cc2C(F)(F)F)CC1
inhibition (target engagement in cells, inhibitor, chemoproteomics; A-375; 5 µM): -27.8%

CC1(C)NC(=O)c2[nH]c3c(Cl)c(Cl)ccc3c2C1C#N (centres unmarked)
ΔTm (thermal stability, DSF; 10 µM): -0.3 °C

FC(F)(F)Oc1cccc(-c2cnc3ccc(-c4ccncc4)nn23)c1
activity vs control (enzyme activity, inhibitor, radiometric; 5 µM): 98%

Cn1c2c(c3ccc(Cl)c(Cl)c31)C(C#N)C(C)(C)NC2=O (centres unmarked)
ΔTm (thermal stability, DSF; 10 µM): -0.5 °C

Cn1c(=O)n(-c2ccc(C(C)(C)C#N)cc2)c2c3cc(-c4cnc5ccccc5c4)ccc3ncc21
remaining activity (enzyme activity, inhibitor; 10 µM): 110%

COc1cc(/C=C/C(=O)CC(=O)/C=C/c2ccc(O)c(OC)c2)ccc1O
activity vs control (enzyme activity, inhibitor; 1 µM): 98%

COc1cc2ncnc(Nc3ccc(Oc4ccccc4)c(C)c3C)c2cc1OC
inhibition (enzyme activity, inhibitor; 1 µM): 1%

CCN1CCN(Cc2ccc(NC(=O)c3ccc(C)c(/C=C/c4cnc5[nH]ccc5c4OC)c3)cc2C(F)(F)F)CC1
inhibition (target engagement in cells, inhibitor, chemoproteomics; A-375; 0.5 µM): -21.7%

Cn1c2c(c3ccc(Cl)c(Cl)c31)C(C#N)C1(CCOCC1)NC2=O (centres unmarked)
ΔTm (thermal stability, DSF; 10 µM): -0.2 °C

CC(C)(C)c1nc2c(s1)c1nc(N)ncc1c1ccc(NS(=O)(=O)c3c(F)cccc3F)c(F)c12
remaining activity (enzyme activity, inhibitor, radiometric; 1 µM): 88%

COc1cc(Nc2cnc(C#N)c(O[C@H](C)CN(C)C)n2)ncc1-c1cnn(C)c1
remaining activity (enzyme activity, inhibitor, radiometric; 10 µM): 87%

Cn1c2c(c3ccccc31)C(C#N)C(C)(C)NC2=O (centres unmarked)
ΔTm (thermal stability, DSF; 10 µM): 0 °C

CCCOc1ccc(OC)c(F)c1C(=O)c1ccc(C(=O)N[C@@H]2CNC[C@H]2NC(=O)c2ccc3[nH]ncc3c2)cc1
remaining activity (enzyme activity, inhibitor; 10 µM): 128%

Cc1cc(NC(=O)c2cccc3cc(-c4cccc5[nH]nc(N)c45)ccc23)ccc1F
activity vs control (enzyme activity, inhibitor; 0.1 µM): 103%

CNC(=O)c1cc(Oc2ccc(NC(=O)Nc3ccc(Cl)c(C(F)(F)F)c3)cc2)ccn1
inhibition (enzyme activity, inhibitor; 10 µM): -8%

Nc1nc(Nc2ccccc2)sc1C(=O)c1c(F)cccc1F
remaining activity (enzyme activity, inhibitor; 10 µM): 95%
